The chains are these.
B1: tRNA (parent)
chain: GUUCCGUUGGCGUAAUGGUAACGCGUCUCCCUCCUAAGGAGAAGACUGCGGGUUCGAGUCCCGUACGGAACG

This sample holds only a part of the variants without activity.

The data set covers variants of B1. The experiment in a line: yeast fitness relative to wild type (ratio to wild type); higher = fitter; tRNA-Arg(CCU), competitive growth, 37 C, YPD. An outline of the steps: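 Variants of the tRNA-Arg(CCU) gene, chemically synthesised with a 3% per-site mutation rate at 69 sites, were placed at the native genomic locus in Saccharomyces cerevisiae. The pooled strains were competed in YPD at 37°C for 24 hours in six parallel replicates. Gene amplicons from the start population and from each end population were read by 100-nucleotide paired-end sequencing. Darwinian fitness relative to wild type came from changes in genotype frequencies; genotypes needed ≥ 100 starting reads, and estimates < 0.5 were set to 0.5.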
Consider C27G G41A G67U, for which the yeast fitness was 0.709. The value for C27G G41A G67A was 0.789; that for C27G A65U C66G was ≤ 0.5. Consider C27G U28A C34U, for which the yeast fitness was ≤ 0.5. In the case of C27U A37G G41A G50C it was 0.649. As for C27G A45U C55A, the yeast fitness is ≤ 0.5. As to C27G A42G G68A, the yeast fitness was ≤ 0.5. The value for C27U A36G G56C was ≤ 0.5; that for C27U A40G C62G G68A was ≤ 0.5.

In the case of C27U A40U U54C, the yeast fitness was ≤ 0.5.

With C27G U28G C66G G67C, the yeast fitness was ≤ 0.5. The value for C27G U32C C62U was 0.62; that for C27G C33G G44A was 0.669; that for C27U A40C G58A was 0.626.

With C27G C30G C49U C62U G67A, the yeast fitness was ≤ 0.5.

As for C27U A37C A40U A43U C66U, the yeast fitness came to 0.583. The value for C27G C46G was 1.11. The value for C27G C46U was 0.972; that for C27G C46A was 0.933; that for C27G C30U C66U was ≤ 0.5. In the case of C27G A43C A65U G67U it was ≤ 0.5.

With C27G U35A G52A A57G A69U A70U, the yeast fitness is ≤ 0.5. In the case of C27G A45G C61U A69U it was ≤ 0.5; in that of C27G U53C G56A C66U, ≤ 0.5; in that of C27G G39A, 0.615. The value for C27U A36C A69U was 0.646; that for C27G C30G C49U C61A was ≤ 0.5; that for C27G C31G C61A was 0.693. In the case of C27U A37C G56C G63C U64C it was ≤ 0.5. In the case of C27G C30U G39C A40U G44C U47A G48A, the yeast fitness was ≤ 0.5. The value for C27G C30G C49U C60U G63C was 0.678; that for C27G A57U was 0.591; that for C27G A57G was 0.608. For C27G G41A C55U, the yeast fitness came to 0.618. The value for C27G C60G A65U was 0.641; that for C27G C49U G63C was ≤ 0.5. In the case of C27G G41A U64A, the yeast fitness turned out to be 0.681.

For the variant C27G C29G C34U C55U C61G, the yeast fitness was 0.65. In the case of C27G U28C it was 0.609. In the case of C27G U28G it was 0.522; in that of C27G A45C C55G G58C, ≤ 0.5; in that of C27G G38C U64A, ≤ 0.5.

As for C27G G44C A45G U64A, the yeast fitness is ≤ 0.5. In the case of C27G C30U C46A it was 0.655; in that of C27G U59G, 0.641; in that of C27G U32G A40U A42U C55G, ≤ 0.5.

Consider C27G C60A, for which the yeast fitness is ≤ 0.5. As to C27G C60U, the yeast fitness is ≤ 0.5. The value for C27G G41A G68C was 0.71; that for C27U A43C A69C was 0.754; that for C27G C30G A40G C49A was 0.571. The value for C27G U47C G50A A57G C60G was 0.636; that for C27U A36C U54A C62U was ≤ 0.5; that for C27G U54C C62U was 0.552. In the case of C27U A42U C61G it was 0.545; in that of C27G A45G G48A C66U, ≤ 0.5; in that of C27G G38A G48C, 0.538.

As to C27G G68C, the yeast fitness stood at 0.65.

C27G A42C G63C: the yeast fitness was ≤ 0.5. The value for C27U A40G was 0.834.

As to C27U A40U, the yeast fitness is 0.925.

Turning to C27U A37U A65U, the yeast fitness was found to be 0.591. The value for C27U A36U A69C A70U was ≤ 0.5; that for C27U A42U C62U A65C G67A was ≤ 0.5; that for C27U A37C C60G A65G was ≤ 0.5. As to C27G G67U, the yeast fitness is 0.632. As for C27G C60U C61G, the yeast fitness worked out at 0.681. In the case of C27G A42U C55U A70C it was ≤ 0.5; in that of C27G C31G A36U A37U, 0.615. For C27G A43U, the yeast fitness came out at 0.604. With C27G C34U C49U C66G, the yeast fitness was ≤ 0.5. Consider C27G A42C C49G C61G, for which the yeast fitness stood at 0.669. Take C27G C29G C49U: the yeast fitness is ≤ 0.5. In the case of C27G G39A C66U G67A it was ≤ 0.5; in that of C27G G38C C62G C66U, ≤ 0.5. For the variant C27G C30U C31A C33G C49U G58C, the yeast fitness was ≤ 0.5. In the case of C27G C29U C49U A70U it was ≤ 0.5; in that of C27U A37C G51C G67U, 0.543.

For the variant C27G G48C C49G, the yeast fitness worked out at 0.503. On to C27G G38C, for which the yeast fitness came out at 0.5. For C27U A36G A42C C49U, the yeast fitness worked out at 0.574. On to C27U A37U C49U, for which the yeast fitness worked out at 0.549. On to C27G A65U A70G, for which the yeast fitness is 0.575. C27G C60U G67C: the yeast fitness is ≤ 0.5.

As to C27G C33U A45U G63A, the yeast fitness was ≤ 0.5. The value for C27G C34G U54A was 0.6. In the case of C27G A70C it was 0.786; in that of C27U A40G G44A, 0.513; in that of C27G C30U U32C G51C, 0.603.

Consider C27G C31U C34G A37G G44A, for which the yeast fitness was ≤ 0.5. The value for C27G A43G A70G was ≤ 0.5.

In the case of C27G G51C, the yeast fitness was 0.78. On to C27G G38C C49G A70G, for which the yeast fitness was ≤ 0.5. With C27G C33G A57C, the yeast fitness was ≤ 0.5.

Regarding C27U A40C C46U, the yeast fitness was 0.661. In the case of C27G C31A A69U it was 0.589; in that of C27G G41A A57G, 0.746. Consider C27U A37G A70C, for which the yeast fitness worked out at 0.562. Turning to C27G C34A C61U, the yeast fitness is ≤ 0.5. The value for C27G A40U U59C was 0.543; that for C27G U28A A43U was 0.582.

On to C27G G39A C46U, for which the yeast fitness came out at 0.74. In the case of C27G A45U G56C it was 0.531. The value for C27G G50A C60G was 0.778; that for C27G C31U C49G U59A was ≤ 0.5.

In the case of C27G C31U C34G A37G A65C, the yeast fitness is ≤ 0.5.

Regarding C27G U35A A45U G67A, the yeast fitness was 0.612. The value for C27U was 0.995. The value for C27G A43C G63C was ≤ 0.5; that for C27G C34G A45G G51C A70G was ≤ 0.5.

In the case of C27G G48A U59G, the yeast fitness is ≤ 0.5.

Take C27G U35A: the yeast fitness worked out at 0.636.

On to C27G C31A A70U, for which the yeast fitness was ≤ 0.5. In the case of C27G G41A it was 1.03; in that of C27G G52A G63A, 0.533. The value for C27G C31G G63U was ≤ 0.5; that for C27G C30G G56U G63A was ≤ 0.5.

For the variant C27G C30U G52C, the yeast fitness stood at 0.507. With C27G C30G G56U, the yeast fitness was found to be 0.543. For C27G C31U A57G, the yeast fitness came to 0.562.

In the case of C27G C31G G38C, the yeast fitness was 0.504. Take C27U A42G: the yeast fitness worked out at 0.695. In the case of C27U A42G G67A it was 0.589; in that of C27G C29G A40U A45C A57U, ≤ 0.5. With C27G U64A, the yeast fitness amounted to 0.665. As to C27G C31A C33G C49U G58C A70U, the yeast fitness is ≤ 0.5. On to C27G A45U C49U, for which the yeast fitness is ≤ 0.5. Regarding C27U A37G G38C A43C C62G, the yeast fitness worked out at 0.508. With C27G C34G C46U C49U, the yeast fitness is ≤ 0.5.

As to C27G C30G A40G C49A A65U, the yeast fitness was ≤ 0.5. The value for C27U A43C C49U was 0.757; that for C27G U32G A36C C46G was ≤ 0.5. With C27G G41A C49G G56C, the yeast fitness is ≤ 0.5. In the case of C27G G63C, the yeast fitness was found to be 0.582. In the case of C27G G63A it was 0.665; in that of C27G U28A C30G C31U G68C A70C, ≤ 0.5. The value for C27G A42U C55U was ≤ 0.5; that for C27G G50A G56C was ≤ 0.5. The value for C27G G38A A70U was ≤ 0.5; that for C27G G39A C66G was 0.655. On to C27U A40G G44A C55U A69U, for which the yeast fitness is ≤ 0.5. The value for C27G C55A G58A was ≤ 0.5; that for C27G C30U A65U A70U was 0.594; that for C27G C49U C55G was ≤ 0.5.

As to C27G U47A, the yeast fitness amounted to 0.702.

Take C27U A37U U47G: the yeast fitness was 0.531.

Consider C27G C33G G41A, for which the yeast fitness was ≤ 0.5.

Take C27G C31G C46A: the yeast fitness came out at 0.932.

Take C27U A36C A57G: the yeast fitness is ≤ 0.5.

Regarding C27G U28A G52A C55U, the yeast fitness is ≤ 0.5. Take C27G U54C A69G: the yeast fitness came out at 0.625.

Consider C27G G50C, for which the yeast fitness is ≤ 0.5.

In the case of C27G A43G C60A, the yeast fitness was ≤ 0.5. The value for C27G A65U was 0.713; that for C27G A65G was 0.694; that for C27G C34U G41C G51A was ≤ 0.5. Take C27U A43C U64C: the yeast fitness turned out to be 0.732.

Turning to C27G U53G, the yeast fitness was ≤ 0.5. In the case of C27G U54A, the yeast fitness stood at 0.544. The value for C27G A43C A57U was 0.599.

Take C27G A57U C62U: the yeast fitness was determined as 0.62. The value for C27G C31G C49A U53C was ≤ 0.5; that for C27G A57G U59G was ≤ 0.5. In the case of C27G C29U A37U, the yeast fitness was ≤ 0.5. As for C27G C31A A37C, the yeast fitness was ≤ 0.5. In the case of C27G C29U C49U it was ≤ 0.5; in that of C27G C31G C33U, ≤ 0.5.
